Bioassay records from PubChem BioAssay.
A selection: hits, their analogues and other compounds. The true share with any hit is near 5.9%.
IDH1 mut inh = inhibitors of IDH1 R132H reductase, primary screen, biochemical, plate reader, single point; diaphorase/resazurin fluorescence, 60 min; inhibition, % at 10 µM; actives 0.18% (n = 70,000); AID 624101, 2012; in the data active = inhibition above about 34%; inconclusive = no clear call, values can overlap the other calls; inactive = below about 11%;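 note: 0% = DMSO and 100% = no enzyme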
Target sequence (O75874 whole entry R132H): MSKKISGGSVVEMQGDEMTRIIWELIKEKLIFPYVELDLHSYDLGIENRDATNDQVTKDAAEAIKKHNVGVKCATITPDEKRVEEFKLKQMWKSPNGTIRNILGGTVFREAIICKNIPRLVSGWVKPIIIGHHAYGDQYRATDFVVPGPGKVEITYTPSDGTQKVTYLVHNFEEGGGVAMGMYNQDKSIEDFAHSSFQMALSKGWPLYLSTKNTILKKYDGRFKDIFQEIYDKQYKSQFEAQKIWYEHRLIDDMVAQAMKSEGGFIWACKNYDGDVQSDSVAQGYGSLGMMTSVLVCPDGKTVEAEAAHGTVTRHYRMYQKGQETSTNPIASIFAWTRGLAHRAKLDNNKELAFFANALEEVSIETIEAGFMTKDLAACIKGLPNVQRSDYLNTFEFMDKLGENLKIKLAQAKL
T cruzi growth = T. cruzi intracellular proliferation inhibitors, primary screen, cell-based, beta-gal Tulahuen parasites, NIH3T3 host, luminescence. inhibition, % at 8.34 µM. AID 624255, 2012. T. cruzi beta-gal in NIH3T3, GalScreen luminescence, 90 h. actives 5.9% (n = 77,000);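 active = mean inhibition above about 93%, with at least 55% of replicates each passing it, limit read from the data, passing the limit was not always enough; inconclusive = only one of those two conditions holds; inactive = neither condition holds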
KDM4C inh = inhibitors of GASC-1 (KDM4C) histone demethylase, primary screen, biochemical, single concentration HTS; GST-KDM4C 2-372, H3K9me3 peptide, LANCE TR-FRET; inhibition, % at 12.5 µM; actives 0.15% (n = 96,000); AID 720574, 2013;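 active = mean replicate inhibition above about 25%, with at least 55% of replicates also reaching it, limit read from the data, passing the limit was not always enough; inconclusive = only one of those two conditions met; inactive = neither condition met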
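Test system – GST-tagged GASC-1 (JMJD2C) catalytic fragment, aa 2-372 · Medium – HEPES buffer, pH 7.5, plus ascorbate · Reagent – H3K9me3 peptide with Fe(II)/2OG · Compound – one test concentration per compound · Timing – 30 min reaction, 60 min detection, RT · Technique – TR-FRET with Eu antibody and ULight streptavidin, EDTA stop · Read-out basis – inhibition from TR-FRET ratio decrease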
Pf Dd2 inh = P. falciparum Dd2 growth inhibitors, primary screen, SYBR Green fluorescence, single dose replicates | 72 h; hits give low values | activity change, % at 10 µM | actives 2.3% (n = 94,000); in the data active = activity change below about -80%; inconclusive = no clear call, values can overlap the other calls
* = called active by the depositor; ? = inconclusive; nt = no result shown; ! = repeats disagree.

SMILES | IDH1 mut inh | T cruzi growth | KDM4C inh | Pf Dd2 inh
Cn1nnnc1SCC(=O)Nc1cc(Cl)cc(Cl)c1 | 0 | nt | nt | nt
COc1ccc(NC(=O)N(C)C[C@H]2Oc3c(NC(=O)Nc4ccc5c(c4)OCO5)cccc3C(=O)N([C@@H](C)CO)C[C@H]2C)cc1 | nt | -2 | -3 | -86*
CCS(=O)(=O)N1CCCCN2[C@H](C1)[C@@H](c1ccc(C#Cc3ccccc3OC)cc1)[C@@H]2CO | nt | 86 | -4 | -82*
C[C@@H]1CCCCO[C@H](CN(C)S(=O)(=O)c2ccc(Cl)cc2)[C@H](C)CN([C@@H](C)CO)C(=O)c2cc(NC(=O)Nc3ccc(C(F)(F)F)cc3)ccc2O1 | 3 | 86 | 6 | -57
C[C@@H]1CN([C@H](C)CO)C(=O)c2cccc(NC(=O)Nc3ccc(C(F)(F)F)cc3)c2O[C@@H]1CN(C)Cc1ccc(C(=O)Nc2ccccc2N)cc1 | nt | nt | 0 | -90*
O=C(CN1C(=O)C2C3CC(c4ccccc4)C(C3)C2C1=O)Nc1cccc([N+](=O)[O-])c1 (stereo not given) | 0 | nt | nt | nt
COc1ccc(S(=O)(=O)N(C)CC(=O)Nc2ccccc2Br)cc1Cl | 0 | nt | nt | nt
Cc1cc(NS(=O)(=O)c2ccc(Nc3nc(-c4ccc(O)cc4)cs3)cc2)no1 | 60* | nt | nt | nt
COc1ccc(CN(C)C[C@H]2Oc3ccc(NS(=O)(=O)c4ccc(OC)cc4)cc3CC(=O)N([C@H](C)CO)C[C@@H]2C)cc1 | 0 | nt | 7 | -19
CO[C@@H]1CN(C)C(=O)c2ccc(NC(=O)c3cc(C)on3)cc2OC[C@@H](C)N(S(=O)(=O)c2cccc(C)c2)C[C@H]1C | 0 | nt | 0 | -86*
CC(C)(O)C#Cc1ccc([C@@H]2[C@H]3CN(C(=O)c4cccc(F)c4)CCCCN3[C@H]2CO)cc1 | nt | 91 | 0 | 12
C[C@@H]1CN([C@H](C)CO)C(=O)c2c(c3ccccc3n2C)-c2ccccc2CO[C@@H]1CN(C)S(=O)(=O)c1ccc(C(F)(F)F)cc1 | nt | nt | -1 | -86*
CO[C@@H]1CN(C)C(=O)c2ccc(NC(=O)c3ccccc3)cc2OC[C@H](C)N(C)C[C@@H]1C | 89* | -10 | 19 | nt
COc1ccccc1C#Cc1ccc([C@H]2[C@@H](C#N)N(C(=O)C3CCC3)[C@H]2CO)cc1 | nt | 94 | -1 | -90*
C[C@H](O)C#Cc1ccc2c(c1)O[C@@H](CN(C)Cc1ccc(-c3ccccc3)cc1)[C@@H](C)CN([C@@H](C)CO)S2(=O)=O | 0 | 86 | -2 | -32
Cc1ccc(NC(=O)COc2ccc(C(=O)Nc3ccc(F)cc3)cc2)cc1 | 0 | nt | nt | nt
Cc1cccc(-c2ccc([C@H]3[C@H]4CN(S(=O)(=O)c5cccc(C)c5)CCCCN4[C@H]3CO)cc2)c1 | nt | 64 | 0 | -86*
C[C@@H]1CN([C@@H](C)CO)C(=O)c2cc(NC(=O)C3CCCCC3)ccc2O[C@@H](C)CCCCO[C@H]1CN(C)S(=O)(=O)c1ccc(Cl)cc1 | nt | 87 | nt | -83*
COc1cc(OC)c(NC(=O)CN(C)S(=O)(=O)c2cc(Cl)ccc2Cl)cc1Cl | 0 | nt | nt | nt
C[C@@H]1CN([C@H](C)CO)C(=O)c2cccc(NS(=O)(=O)c3ccc(Cl)cc3)c2O[C@@H]1CN(C)Cc1ccc(C(=O)Nc2ccccc2N)cc1 | 0 | 93 | -3 | -87*
C[C@H](CO)N1C[C@H](C)[C@H](CN(C)C)Oc2cc(C#Cc3ccccn3)ccc2S1(=O)=O | 0 | nt | 2 | 15
C[C@H](CO)N1C[C@H](C)[C@@H](CN(C)S(=O)(=O)c2cccs2)OCCCC[C@H](C)Oc2ccc(NC(=O)NC3CCCCC3)cc2C1=O | nt | 76 | 1 | -46
C[C@H](CO)N1C[C@H](C)[C@@H](CN(C)Cc2ccc(Oc3ccccc3)cc2)Oc2ccc(NS(=O)(=O)c3cn(C)cn3)cc2CC1=O | 1 | -74 | 0 | -90*
C[C@H](CO)N1C[C@H](C)[C@H](CN(C)C(=O)Nc2ccc(F)cc2)Oc2cc(-c3ccncc3)ccc2S1(=O)=O | nt | 93 | -2 | -48
COC(=O)c1ccccc1NC(=O)C(C)(C)Oc1ccc(Cl)cc1 | 0 | nt | nt | nt
SMILES | IDH1 mut inh | T cruzi growth | KDM4C inh | Pf Dd2 inh
O=C(NCC1CC1)[C@@H]1[C@@H](CO)[C@@H]2Cn3c(ccc(-c4cncnc4)c3=O)[C@@H]2N1C(=O)NC1CCCC1 | nt | -29 | 2 | nt
Cc1ccc(-n2c(Cn3ncc4ccccc4c3=O)n[nH]c2=S)c(Br)c1 | 1 | nt | nt | nt
Cc1nnc(SCC(=O)n2c3c(c4ccccc42)CC(C)CC3)s1 (stereo not given) | -1 | nt | nt | nt
C[C@@H]1CN([C@H](C)CO)C(=O)c2cc(NC(=O)Nc3ccc(C(F)(F)F)cc3)ccc2O[C@@H](C)CCCCO[C@@H]1CN(C)C(=O)c1ccccc1 | nt | 72 | 0 | -68
CCOC(=O)c1sc2ncn(CC(=O)Nc3cccc(Br)c3)c(=O)c2c1C | 0 | nt | nt | nt
O=C(c1cccc(F)c1)N1CC(=O)N2[C@H](CO)[C@H](c3ccc(-c4cccnc4)cc3)[C@H]2C1 | nt | nt | -1 | -86*
C[C@@H]1CN([C@H](C)CO)C(=O)Cc2cc(NC(=O)Cc3ccccc3)ccc2O[C@@H]1CN(C)Cc1ccc(C(=O)Nc2ccccc2N)cc1 | 0 | nt | 0 | -85*
CCC(=O)N[C@H]1C=C[C@H](CC(=O)NCC2CCCCC2)O[C@@H]1CO | -1 | -62 | -1 | -88*
C[C@@H]1CN([C@@H](C)CO)C(=O)c2cc(C#Cc3cccc(F)c3)cnc2O[C@@H]1CN(C)C(=O)C1CCCCC1 | 0 | 122 | 0 | -86*
C[C@@H]1CCCCO[C@@H](CN(C)Cc2ccc(C(=O)Nc3ccccc3N)cc2)[C@@H](C)CN([C@H](C)CO)C(=O)c2cc(NC(=O)Nc3ccc(C(F)(F)F)cc3)ccc2O1 | 0 | nt | 1 | -83*
COc1ccc2c3c(n(C)c2c1)[C@H](CO)NCC31CCN(Cc2ccc(Cl)cc2)CC1 | nt | nt | -1 | -91*
COCCNC(=O)C[C@H]1C[C@@H]2c3cc(N(C)C)ccc3O[C@@H]2[C@@H](CO)O1 | -13 | nt | 46* | 30
CC(C)NC(=O)Nc1cccc2c1O[C@H](CN(C)C(=O)Nc1ccc(C(F)(F)F)cc1)[C@H](C)CN([C@@H](C)CO)C2=O | nt | 4 | -2 | -85*
COc1ccccc1C#Cc1ccc([C@@H]2[C@@H](C#N)N(C(=O)C3CCCCC3)[C@H]2CO)cc1 | nt | 85 | nt | -91*
C[C@@H]1CN([C@@H](C)CO)C(=O)c2cc(C#Cc3ccccc3)cnc2O[C@H]1CN(C)C(=O)CCN1CCCCC1 | 0 | 57 | 0 | -88*
